Assay outcomes (PubChem)
The list is not random: actives were taken first. Their share in the collection is about 1.8%.
TAG inh: inhibitors of triacylglycerol accumulation, primary screen, cell-based, uHTS, fluorescence, H9c2; inhibition, % at 12.5 µM; 230,000 tested, 0.66% active; H9c2 cells, Nile Red lipid (TAG) fluorescence; cells loaded with 200 µM oleic acid;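 active = pattern-corrected inhibition of lipid staining of at least 50% with the nuclear-stain viability signal not falling by more than 50%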
Lipid droplet: inhibitors of hepatocyte lipid droplet formation, primary screen, imaging, high-throughput imaging, BODIPY stain | AML12 mouse hepatocytes, oleate lipid droplets | inhibition, % at 6.5 µM | 240,000 tested, 0.4% active;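 active = lipid droplet intensity inhibited by at least 50%, with more than 500 cells counted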
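Material – AML12 mouse liver cells · Also added – oleate loading, 100 µM · Compound dosing – 6.5 µM single-point dosing · Times – overnight treatment with compound plus oleate · Measured by – fluorescence imaging, 20x objective, two fields per well · Read-out – percent inhibition of filter-corrected integrated lipid droplet intensity per well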
697 NFkB inh: inhibitors of PMA/ionomycin-induced NF-kB reporter, 697 cells, primary screen, B-cell NF-kB inhibitor project, cell-based, luminescence, uHTS; 697 B-cell NF-kB luciferase reporter, 16 h; inhibition, % at 4 µM; 330,000 tested, 0.33% active; AID 435022, 2010; in the data active = inhibition above about 35%
iPSC survival up: enhancers of single-cell hiPSC survival, primary screen, ATPlite luminescence; 360,000 tested, 0.044% active; survival enhancement, % at 20 µM; 100% = ROCK inhibitor wells, 0% = DMSO; in the data active = survival enhancement above about 18%;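 also: cells exposed to compounds for 16 hours before the ATP read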
Gli-Sufu block: Gli-Sufu pathway antagonists, primary screen, luciferase luminescence, Sufu-KO-LIGHT cells, uHTS. Sufu-KO-LIGHT fibroblasts, Gli luciferase reporter luminescence. inhibition, % at 5 µM. 340,000 tested, 0.74% active. AID 588413, 2011;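 active = inhibition above about 55%, limit read from the data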
Jurkat NFkB inh: inhibitors of induced NF-kB luciferase reporter, primary screen, TCR NF-kB activation inhibitor project, cell-based, luminescence, uHTS | Jurkat, PMA/ionomycin-induced NF-kB luciferase reporter | inhibition, % at 4 µM | 330,000 tested, 0.53% active; in the data active = inhibition above about 50%
A number is an active result.

What do the screens show for `COc1ccc(C2=CC(=O)C[C@H](c3ccc(OC)c(OC)c3)C2)cn1`?
TAG inh: inactive; 697 NFkB inh: inactive; iPSC survival up: 45.5; Gli-Sufu block: inactive; Jurkat NFkB inh: inactive

How did CC1CCC(C(C)C)C(OC(=O)Cn2c(-c3ccc(Cl)cc3)[n+](C)c3ccccc32)C1 (stereo unspecified) do in these assays?
TAG inh: inactive; Lipid droplet: inactive; 697 NFkB inh: inactive; iPSC survival up: inactive; Gli-Sufu block: 72; Jurkat NFkB inh: inactive

What do the screens show for `COC(=O)[C@]1(Cc2ccccc2)N[C@H](CN(C)C(=O)Nc2ccccc2)[C@@H]2C(=O)N(C)C(=O)[C@@H]21`?
TAG inh: inactive; 697 NFkB inh: inactive; iPSC survival up: 28; Gli-Sufu block: inactive; Jurkat NFkB inh: inactive

How did COc1ccc(-c2c(C#N)c(N)nc(Sc3ccc(Cl)cc3)c2C#N)cc1 do in these assays?
TAG inh: 54; Lipid droplet: inactive; 697 NFkB inh: inactive; iPSC survival up: inactive; Gli-Sufu block: inactive; Jurkat NFkB inh: inactive

How did CCOC(=O)Nc1cc(N)ncn1 do in these assays?
TAG inh: inactive; iPSC survival up: inactive; Gli-Sufu block: inactive

Results for CN(C)CCN(C(=O)c1ccc2ccccc2c1)c1nc2cc3c(cc2s1)OCO3 ?
TAG inh: inactive; iPSC survival up: 19.1

How did CCN(CC)c1ccc(/C=N/NC(=O)c2cccc(S(=O)(=O)Nc3ccccc3OC)c2)cc1 do in these assays?
TAG inh: inactive; 697 NFkB inh: inactive; iPSC survival up: inactive; Gli-Sufu block: inactive; Jurkat NFkB inh: inactive

How did O=C(Nc1nc(-c2ccc(S(=O)(=O)N3CCCCCC3)cc2)cs1)c1cccs1 do in these assays?
TAG inh: 51; Lipid droplet: inactive; 697 NFkB inh: inactive; iPSC survival up: inactive; Gli-Sufu block: inactive; Jurkat NFkB inh: inactive

Results for NNC(=O)CNS(=O)(=O)c1ccc([N+](=O)[O-])cc1 ?
TAG inh: inactive; Lipid droplet: inactive; 697 NFkB inh: inactive; iPSC survival up: inactive; Gli-Sufu block: inactive; Jurkat NFkB inh: inactive

What do the screens show for `C[C@@H](NC(=O)[C@@H]1Cc2ccccc2CN1)C(=O)Nc1ccc2c(c1)OCO2`?
697 NFkB inh: inactive; iPSC survival up: 26; Gli-Sufu block: inactive; Jurkat NFkB inh: inactive

Results for c1ccc2nc(-c3ccncc3)ccc2c1 ?
TAG inh: inactive; 697 NFkB inh: inactive; iPSC survival up: inactive; Gli-Sufu block: inactive; Jurkat NFkB inh: inactive

What do the screens show for `C[C@H]1CN([C@@H](C)CO)C(=O)c2cccc(NC(=O)Nc3ccc(C(F)(F)F)cc3)c2O[C@@H]1CN(C)S(=O)(=O)c1ccccc1`?
TAG inh: inactive; 697 NFkB inh: inactive; iPSC survival up: inactive; Gli-Sufu block: inactive; Jurkat NFkB inh: inactive

What do the screens show for `COc1cc(C2Nc3ccccc3NC3=C2C(=O)CC(C)(C)C3)cc(OC)c1OC(C)=O` (stereo unspecified)?
Lipid droplet: inactive; 697 NFkB inh: inactive; iPSC survival up: inactive; Gli-Sufu block: inactive; Jurkat NFkB inh: inactive

What do the screens show for `Oc1cccc2cc(Nc3ccccc3)cnc12`?
TAG inh: 69; iPSC survival up: inactive

What do the screens show for `C=C(C)c1cccc(C(C)(C)NC(=O)Nc2cc(C)ccc2OC)c1`?
TAG inh: inactive; 697 NFkB inh: inactive; iPSC survival up: inactive; Gli-Sufu block: inactive; Jurkat NFkB inh: inactive

How did Cc1ccc2[nH]c(=O)c(CN(Cc3ccco3)S(=O)(=O)c3c(C)ccc4nsnc34)cc2c1 do in these assays?
Lipid droplet: inactive; 697 NFkB inh: inactive; iPSC survival up: inactive; Gli-Sufu block: inactive; Jurkat NFkB inh: inactive

Results for Cc1ccc2c(c1)N=C(c1ccccc1)CC(C(Cl)Cl)=N2 ?
TAG inh: inactive; Lipid droplet: inactive; 697 NFkB inh: inactive; iPSC survival up: inactive; Gli-Sufu block: inactive; Jurkat NFkB inh: inactive

Results for O=C(CN1CCN(c2ccccc2)CC1)N/N=C/c1cccc(F)c1 ?
TAG inh: inactive; Lipid droplet: inactive; 697 NFkB inh: inactive; iPSC survival up: inactive; Gli-Sufu block: inactive; Jurkat NFkB inh: inactive
